Experimental data taken from ChEMBL document CHEMBL1157913, “Development of a new generation of 4-aminoquinoline antimalarial compounds using predictive pharmacokinetic and toxicology models” (J Med Chem, 2010).

Test: Permeability by PAMPA assay at pH 7.4
Assay type: ADME
Conditions: not given
Summary of the method: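 Double-sink PAMPA, GIT-0 lipid-coated filter. Donor 50 μM final (from DMSO stock) at pH 5.0, 6.2 or 7.4; acceptor pH 7.4. Stirred 30 min (40 μm aqueous boundary layer), constant humidity. Both compartments read by UV absorbance 250–500 nm; Pe (cm/s) calculated, four wells per pH, mean ± SD.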

| SMILES | permeability [×10⁻⁶ cm/s] |
| --- | --- |
| CCCN(CCCNc1ccnc2cc(Cl)ccc12)CC1CC1 | 1109 |
| Clc1ccc2c(NCCCNCc3cccc4c3OCO4)ccnc2c1 | 2400 |
| COc1cccc(CNCCCNc2ccnc3cc(Cl)ccc23)c1O | 1363 |
| CCN(CC)CCCC(C)Nc1ccnc2cc(C(F)(F)F)ccc12 (stereo not drawn) | 2704 |
| CCN(CC)CCCC(C)Nc1ccnc2cc(Cl)ccc12 (stereo not drawn) [CHLOROQUINE] | 775 |

Test: Permeability by PAMPA assay at pH 6.2
Assay type: ADME
Conditions: not given

| SMILES | permeability [×10⁻⁶ cm/s] |
| --- | --- |
| CCCN(CCCNc1ccnc2cc(Cl)ccc12)CC1CC1 | 2 |
| Clc1ccc2c(NCCCNCc3cccc4c3OCO4)ccnc2c1 | 979 |
| CCN(CC)CCCC(C)Nc1ccnc2cc(C(F)(F)F)ccc12 (stereo not drawn) | 235 |
| CCN(CC)CCCC(C)Nc1ccnc2cc(Cl)ccc12 (stereo not drawn) [CHLOROQUINE] | 51 |

Test: Permeability by PAMPA assay at pH 5.0
Assay type: ADME
Conditions: not given

| SMILES | permeability [×10⁻⁶ cm/s] |
| --- | --- |
| Clc1ccc2c(NCCCNCc3cccc4c3OCO4)ccnc2c1 | 19 |
| CCN(CC)CCCC(C)Nc1ccnc2cc(C(F)(F)F)ccc12 (stereo not drawn) | 2 |

Test: Tmax in CD1 mouse at 50 mg/kg, po
Assay type: ADME, organism-based
Set-up: dose 50 mg/kg, route oral
Conditions: in vivo
Summary of the method: (§1)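 Male CD-1 mice given one 50 mg/kg oral gavage dose (n = 3), vehicle 0.9% saline or 5% DMSO/95% PEG300 depending on compound. Retro-orbital blood into EDTA under isoflurane at 15, 30, 60 min and 2, 4, 8, 10, 24, 48 h (3 mice per time point). Plasma analysed by LC-MS/MS; AUC0-t, Cmax, Tmax, t1/2 derived by noncompartmental software.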

| SMILES | Tmax [min] |
| --- | --- |
| CCCN(CCCNc1ccnc2cc(Cl)ccc12)CC1CC1 | 30 |
| Clc1ccc2c(NCCCNCc3cccc4c3OCO4)ccnc2c1 | 120 |
| COc1cccc(CNCCCNc2ccnc3cc(Cl)ccc23)c1O | 240 |
| CCN(CC)CCCC(C)Nc1ccnc2cc(Oc3ccccc3)ccc12 (stereo not drawn) | 30 |
| CCN(CC)CCCC(C)Nc1ccnc2cc(Cl)ccc12 (stereo not drawn) [CHLOROQUINE] | 30 |

Test: Cmax in CD1 mouse at 50 mg/kg, po
Assay type: ADME, organism-based
Set-up: dose 50 mg/kg, route oral
Conditions: in vivo
Summary of the method: as §1

| SMILES | Cmax [nM] |
| --- | --- |
| CCCN(CCCNc1ccnc2cc(Cl)ccc12)CC1CC1 | 437 |
| Clc1ccc2c(NCCCNCc3cccc4c3OCO4)ccnc2c1 | 240 |
| COc1cccc(CNCCCNc2ccnc3cc(Cl)ccc23)c1O | 65.9 |
| CCN(CC)CCCC(C)Nc1ccnc2cc(Oc3ccccc3)ccc12 (stereo not drawn) | 261 |
| CCN(CC)CCCC(C)Nc1ccnc2cc(Cl)ccc12 (stereo not drawn) [CHLOROQUINE] | 444 |

Test: AUClast in CD1 mouse at 50 mg/kg, po
Assay type: ADME, organism-based
Set-up: time 0 - last, dose 50 mg/kg, route oral
Conditions: plasma
Summary of the method: as §1

| SMILES | AUC(0-t) [µM·h] |
| --- | --- |
| CCCN(CCCNc1ccnc2cc(Cl)ccc12)CC1CC1 | 6.79 |
| Clc1ccc2c(NCCCNCc3cccc4c3OCO4)ccnc2c1 | 2.03 |
| COc1cccc(CNCCCNc2ccnc3cc(Cl)ccc23)c1O | 0.62 |
| CCN(CC)CCCC(C)Nc1ccnc2cc(Oc3ccccc3)ccc12 (stereo not drawn) | 0.726 |
| CCN(CC)CCCC(C)Nc1ccnc2cc(Cl)ccc12 (stereo not drawn) [CHLOROQUINE] | 2.64 |

Test: Toxicity in po dosed CD1 mouse administered qd for 7 days
Assay type: organism-based
Conditions: in vivo
Summary of the method: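 Male and female CD-1 mice (6–8 weeks, n = 5/sex/dose group) received oral gavage once daily for 7 days at 50, 100, 200 or 100, 200, 400 mg/kg/day, depending on the article. The article was suspended daily in 5% DMSO:95% PEG 300, and vehicle-treated animals served as controls. Body weights were taken predose, on day 4 and on day 8. Day-8 retro-orbital blood went to hematology and serum chemistry, followed by necropsy with histopathology and organ weights. MTD was estimated.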

| SMILES | MTD at 168 h [mg/kg] |
| --- | --- |
| Clc1ccc2c(NCCCNCc3cccc4c3OCO4)ccnc2c1 | 100 |
| COc1cccc(CNCCCNc2ccnc3cc(Cl)ccc23)c1O | 400 |
